Laboratory results reported in ChEMBL document CHEMBL4118021, “Studies of TAK1-centered polypharmacology with novel covalent TAK1 inhibitors” (Bioorg Med Chem, 2017).
Calls of active or inactive are those of the source. The rule behind the calls is not given here.

Columns and labels:
[1] = biological target: Cyclin-dependent kinase-like 2 (Homo sapiens) (UniProt Q92772); assay: Inhibition of human CDKL2 (1 to 327 residues) expressed in bacterial expression system assessed as enzyme activity at 10 uM by KINOMEScan assay relative to control; set-up: scale not given: the % may be the effect or the level left
Outline: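 In vitro ATP-site competition binding assay (KinomeScan) across a panel of 456 kinases. Compound was tested at 1 and 10 μM. The read-out is the binding inhibition score relative to control.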

[2] = biological target: Mast/stem cell growth factor receptor Kit (Homo sapiens) (UniProt P10721); assay: Inhibition of human KIT (571 to 952 residues) expressed in bacterial expression system assessed as enzyme activity at 1 uM by KINOMEScan assay relative to control; set-up: scale not given: the % may be the effect or the level left
Outline: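 In vitro ATP-site competition binding assay across a panel of 456 kinases, with compound tested at 1 and 10 μM.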

[3] = biological target: Cyclin-dependent kinase 20 / CCRK (Homo sapiens) (UniProt Q8IZL9); assay: Inhibition of CCRK in human SKCO1 cells at 1 uM after 4 hrs using biotin labeled DLKPANLLISASGQLK probe by mass-spectrometric analysis relative to control
[4] = biological target: Dual specificity mitogen-activated protein kinase kinase 1 (Homo sapiens) (UniProt Q02750); assay: Binding affinity to MAP2K1 in human NCI-H358 cells at 1 uM by mass spectrometry based pull down assay; format: cell-based
[5] = biological target: T1, 80S Ribosome (Homo sapiens) (UniProt P08865+P42677+P62753+P15880+P23396+P61247+P62701+P22090+P46782+P62081+P62241+P46781+P46783+P62280+P25398+P62277+P62263+P62841+P62244+P62249+P08708+P62269+P39019+P60866+P63220+P62266+P62847+P62851+P62854+P62979+P62857+P62273+P62861+P39023+P36578+P46777+Q02878+P18124+P62424+P62917+P32969+P27635+P62906+P62913+P30050+P26373+P40429+P50914+P61313+P18621+Q07020+Q02543+P84098+P46778+P35268+P62829+P62750+P83731+P61254+P61353+P46776+P46779+P47914+P62888+P62899+P62910+P49207+P42766+P18077+Q9Y3U8+P83881+P61927+P61513+P63173+P62891+P62945+P05388+P05386); assay: Binding affinity to RPS11 in human NCI-H358 cells at 1 uM by mass spectrometry based pull down assay; format: cell-based
[6] = biological target: Peroxiredoxin-4 (Homo sapiens) (UniProt Q13162); assay: Binding affinity to PRDX4 in human NCI-H23 cells at 1 uM by mass spectrometry based pull down assay; format: cell-based
[7] = biological target: Dual specificity mitogen-activated protein kinase kinase 2 (Homo sapiens) (UniProt P36507); assay: Binding affinity to MAP2K2 in human NCI-H23 cells at 1 uM by mass spectrometry based pull down assay; format: cell-based
[8] = biological target: Beclin-1 (Homo sapiens) (UniProt Q14457); assay: Binding affinity to BECN1 in human NCI-H358 cells at 1 uM by mass spectrometry based pull down assay; format: cell-based
[9] = biological target: Agrin (Homo sapiens) (UniProt O00468); assay: Binding affinity to AGRN in human NCI-H358 cells at 1 uM by mass spectrometry based pull down assay; format: cell-based
Outline: (§1)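 NCI-H23 or NCI-H358 cells were grown and lysed. Lysates were incubated overnight at 4 °C with 1 μM biotinylated covalent probe or DMSO, then pulled down on streptavidin beads. Proteins were run on polyacrylamide gels and stained with Coomassie. Bands were excised, digested and identified by mass spectrometry.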

[10] = biological target: Importin-5 (Homo sapiens) (UniProt O00410); assay: Binding affinity to IPO5 in human NCI-H358 cells at 1 uM by mass spectrometry based pull down assay; format: cell-based
[11] = biological target: ADP-ribosylation factor-like protein 2 (Homo sapiens) (UniProt P36404); assay: Binding affinity to ARL2 in human NCI-H358 cells at 1 uM by mass spectrometry based pull down assay; format: cell-based
[12] = biological target: Peroxiredoxin-4 (Homo sapiens) (UniProt Q13162); assay: Binding affinity to PRDX4 in human NCI-H358 cells at 1 uM by mass spectrometry based pull down assay; format: cell-based
[13] = biological target: T1, 80S Ribosome (Homo sapiens); assay: Binding affinity to RPS23 in human NCI-H358 cells at 1 uM by mass spectrometry based pull down assay; format: cell-based
[14] = biological target: Small ribosomal subunit protein eS6 (Homo sapiens) (UniProt P62753); assay: Binding affinity to RPS6 in human NCI-H358 cells at 1 uM by mass spectrometry based pull down assay; format: cell-based
[15] = biological target: Leucine-rich repeat flightless-interacting protein 1 (Homo sapiens) (UniProt Q32MZ4); assay: Binding affinity to LRRFIP1 in human NCI-H358 cells at 1 uM by mass spectrometry based pull down assay; format: cell-based
[16] = biological target: Aldehyde dehydrogenase X, mitochondrial (Homo sapiens) (UniProt P30837); assay: Binding affinity to ALDH1B1 in human NCI-H358 cells at 1 uM by mass spectrometry based pull down assay; format: cell-based; outline: as §1
[17] = biological target: TGF-beta-activated kinase 1 and MAP3K7-binding protein 3 (Homo sapiens) (UniProt Q8N5C8); assay: Binding affinity to TAB3 in human NCI-H23 cells at 1 uM by mass spectrometry based pull down assay; format: cell-based
[18] = biological target: T1, 80S Ribosome (Homo sapiens); assay: Binding affinity to RPS26 in human NCI-H23 cells at 1 uM by mass spectrometry based pull down assay; format: cell-based
[19] = biological target: Deaminated glutathione amidase (Homo sapiens) (UniProt Q86X76); assay: Binding affinity to NIT1 in human NCI-H23 cells at 1 uM by mass spectrometry based pull down assay; format: cell-based
[20] = biological target: Protein phosphatase 1G (Homo sapiens) (UniProt O15355); assay: Binding affinity to PPM1G in human NCI-H358 cells at 1 uM by mass spectrometry based pull down assay; format: cell-based
[21] = biological target: Proteasome activator complex subunit 3 (Homo sapiens) (UniProt P61289); assay: Binding affinity to PSME3 in human NCI-H23 cells at 1 uM by mass spectrometry based pull down assay; format: cell-based
[22] = biological target: Bifunctional glutamate/proline--tRNA ligase (Homo sapiens) (UniProt P07814); assay: Binding affinity to EPRS in human NCI-H358 cells at 1 uM by mass spectrometry based pull down assay; format: cell-based
[23] = biological target: Ribosomal protein S6 kinase alpha-1 (Homo sapiens) (UniProt Q15418); assay: Binding affinity to RPS6KA1 in human NCI-H23 cells at 1 uM by mass spectrometry based pull down assay; format: cell-based
[24] = biological target: COP9 signalosome complex subunit 8 (Homo sapiens) (UniProt Q99627); assay: Binding affinity to COPS8 in human NCI-H358 cells at 1 uM by mass spectrometry based pull down assay; format: cell-based
[25] = biological target: Membrane-associated progesterone receptor component 1 (Homo sapiens) (UniProt O00264); assay: Binding affinity to PGRMC1 in human NCI-H358 cells at 1 uM by mass spectrometry based pull down assay; format: cell-based
[26] = biological target: Actin-related protein 2/3 complex subunit 2 (Homo sapiens) (UniProt O15144); assay: Binding affinity to ARPC2 in human NCI-H358 cells at 1 uM by mass spectrometry based pull down assay; format: cell-based

Peroxiredoxin-4 (Homo sapiens), sequence (Q13162 whole entry): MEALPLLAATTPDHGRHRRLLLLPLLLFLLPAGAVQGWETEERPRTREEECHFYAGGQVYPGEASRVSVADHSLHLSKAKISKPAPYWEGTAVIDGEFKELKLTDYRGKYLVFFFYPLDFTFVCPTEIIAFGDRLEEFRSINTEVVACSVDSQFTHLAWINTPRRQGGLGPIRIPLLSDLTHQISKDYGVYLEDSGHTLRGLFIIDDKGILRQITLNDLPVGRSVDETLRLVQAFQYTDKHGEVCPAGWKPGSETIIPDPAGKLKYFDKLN
TGF-beta-activated kinase 1 and MAP3K7-binding protein 3 (Homo sapiens), sequence (Q8N5C8 whole entry): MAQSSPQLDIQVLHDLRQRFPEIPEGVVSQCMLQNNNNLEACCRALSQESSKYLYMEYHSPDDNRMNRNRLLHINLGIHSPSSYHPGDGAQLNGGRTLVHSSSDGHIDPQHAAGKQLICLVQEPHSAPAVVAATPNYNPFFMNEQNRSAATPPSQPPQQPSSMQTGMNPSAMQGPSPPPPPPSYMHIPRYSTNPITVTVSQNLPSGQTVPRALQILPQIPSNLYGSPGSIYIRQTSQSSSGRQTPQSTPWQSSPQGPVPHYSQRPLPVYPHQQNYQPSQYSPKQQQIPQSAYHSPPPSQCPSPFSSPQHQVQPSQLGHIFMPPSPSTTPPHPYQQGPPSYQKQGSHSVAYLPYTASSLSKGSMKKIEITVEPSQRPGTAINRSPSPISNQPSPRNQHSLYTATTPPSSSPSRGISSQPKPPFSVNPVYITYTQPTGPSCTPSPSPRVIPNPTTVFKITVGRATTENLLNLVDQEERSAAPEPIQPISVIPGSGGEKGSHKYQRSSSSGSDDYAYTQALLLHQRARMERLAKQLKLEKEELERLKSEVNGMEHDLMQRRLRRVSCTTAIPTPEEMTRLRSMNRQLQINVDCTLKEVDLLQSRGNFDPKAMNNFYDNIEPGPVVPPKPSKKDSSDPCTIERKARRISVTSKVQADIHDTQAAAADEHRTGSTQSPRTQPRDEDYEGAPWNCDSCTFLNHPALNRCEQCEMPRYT
Leucine-rich repeat flightless-interacting protein 1 (Homo sapiens), sequence (Q32MZ4 whole entry): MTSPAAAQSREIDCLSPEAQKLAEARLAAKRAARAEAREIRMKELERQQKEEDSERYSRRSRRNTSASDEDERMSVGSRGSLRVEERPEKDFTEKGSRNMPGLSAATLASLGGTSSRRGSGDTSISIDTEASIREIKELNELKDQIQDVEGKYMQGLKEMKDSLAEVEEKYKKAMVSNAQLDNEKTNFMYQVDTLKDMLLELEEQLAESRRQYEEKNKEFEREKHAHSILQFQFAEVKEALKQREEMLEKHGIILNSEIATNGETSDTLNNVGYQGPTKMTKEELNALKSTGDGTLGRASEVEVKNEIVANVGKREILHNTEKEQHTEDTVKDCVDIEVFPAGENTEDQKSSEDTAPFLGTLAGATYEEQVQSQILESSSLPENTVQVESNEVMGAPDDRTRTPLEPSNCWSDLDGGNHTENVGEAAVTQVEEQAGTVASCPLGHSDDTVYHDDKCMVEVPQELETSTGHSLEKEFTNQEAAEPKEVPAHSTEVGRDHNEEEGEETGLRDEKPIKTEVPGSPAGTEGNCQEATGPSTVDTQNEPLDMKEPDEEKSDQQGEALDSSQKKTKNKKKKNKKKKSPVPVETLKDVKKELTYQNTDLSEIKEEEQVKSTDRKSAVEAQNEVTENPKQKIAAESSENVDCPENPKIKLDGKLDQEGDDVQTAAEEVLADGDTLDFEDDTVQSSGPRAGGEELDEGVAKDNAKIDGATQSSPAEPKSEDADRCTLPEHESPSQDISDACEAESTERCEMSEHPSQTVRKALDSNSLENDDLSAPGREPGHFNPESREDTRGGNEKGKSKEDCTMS
Ribosomal protein S6 kinase alpha-1 (Homo sapiens), sequence (Q15418 whole entry): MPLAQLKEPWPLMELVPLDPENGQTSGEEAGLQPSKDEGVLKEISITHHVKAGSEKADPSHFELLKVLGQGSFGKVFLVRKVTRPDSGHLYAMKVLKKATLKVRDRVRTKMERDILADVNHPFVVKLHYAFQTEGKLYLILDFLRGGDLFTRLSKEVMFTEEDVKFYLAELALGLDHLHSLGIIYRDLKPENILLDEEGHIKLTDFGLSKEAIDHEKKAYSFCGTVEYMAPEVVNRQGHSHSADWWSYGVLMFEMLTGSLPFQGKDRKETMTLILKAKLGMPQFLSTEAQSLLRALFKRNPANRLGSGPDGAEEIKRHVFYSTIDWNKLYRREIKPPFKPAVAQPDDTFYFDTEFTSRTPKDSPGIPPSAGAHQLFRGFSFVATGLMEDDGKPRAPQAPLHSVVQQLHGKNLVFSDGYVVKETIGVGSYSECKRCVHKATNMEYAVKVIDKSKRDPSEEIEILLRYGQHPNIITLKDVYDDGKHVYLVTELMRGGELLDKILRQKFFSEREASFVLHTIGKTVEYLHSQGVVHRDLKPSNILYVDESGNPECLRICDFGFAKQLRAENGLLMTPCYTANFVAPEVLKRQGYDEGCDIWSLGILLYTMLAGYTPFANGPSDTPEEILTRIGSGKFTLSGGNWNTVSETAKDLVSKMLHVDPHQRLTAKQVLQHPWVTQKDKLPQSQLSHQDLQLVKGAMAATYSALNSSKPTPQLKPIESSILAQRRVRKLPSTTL
Deaminated glutathione amidase (Homo sapiens), sequence (Q86X76 whole entry): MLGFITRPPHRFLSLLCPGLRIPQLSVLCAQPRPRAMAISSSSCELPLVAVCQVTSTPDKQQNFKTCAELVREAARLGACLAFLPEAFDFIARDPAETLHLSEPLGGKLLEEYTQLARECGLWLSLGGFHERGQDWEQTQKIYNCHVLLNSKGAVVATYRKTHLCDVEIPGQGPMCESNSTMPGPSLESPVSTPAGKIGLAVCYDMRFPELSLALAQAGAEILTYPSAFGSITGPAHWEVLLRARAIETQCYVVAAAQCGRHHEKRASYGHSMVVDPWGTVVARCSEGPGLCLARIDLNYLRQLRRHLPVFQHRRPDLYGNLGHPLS
Agrin (Homo sapiens), sequence (O00468 whole entry): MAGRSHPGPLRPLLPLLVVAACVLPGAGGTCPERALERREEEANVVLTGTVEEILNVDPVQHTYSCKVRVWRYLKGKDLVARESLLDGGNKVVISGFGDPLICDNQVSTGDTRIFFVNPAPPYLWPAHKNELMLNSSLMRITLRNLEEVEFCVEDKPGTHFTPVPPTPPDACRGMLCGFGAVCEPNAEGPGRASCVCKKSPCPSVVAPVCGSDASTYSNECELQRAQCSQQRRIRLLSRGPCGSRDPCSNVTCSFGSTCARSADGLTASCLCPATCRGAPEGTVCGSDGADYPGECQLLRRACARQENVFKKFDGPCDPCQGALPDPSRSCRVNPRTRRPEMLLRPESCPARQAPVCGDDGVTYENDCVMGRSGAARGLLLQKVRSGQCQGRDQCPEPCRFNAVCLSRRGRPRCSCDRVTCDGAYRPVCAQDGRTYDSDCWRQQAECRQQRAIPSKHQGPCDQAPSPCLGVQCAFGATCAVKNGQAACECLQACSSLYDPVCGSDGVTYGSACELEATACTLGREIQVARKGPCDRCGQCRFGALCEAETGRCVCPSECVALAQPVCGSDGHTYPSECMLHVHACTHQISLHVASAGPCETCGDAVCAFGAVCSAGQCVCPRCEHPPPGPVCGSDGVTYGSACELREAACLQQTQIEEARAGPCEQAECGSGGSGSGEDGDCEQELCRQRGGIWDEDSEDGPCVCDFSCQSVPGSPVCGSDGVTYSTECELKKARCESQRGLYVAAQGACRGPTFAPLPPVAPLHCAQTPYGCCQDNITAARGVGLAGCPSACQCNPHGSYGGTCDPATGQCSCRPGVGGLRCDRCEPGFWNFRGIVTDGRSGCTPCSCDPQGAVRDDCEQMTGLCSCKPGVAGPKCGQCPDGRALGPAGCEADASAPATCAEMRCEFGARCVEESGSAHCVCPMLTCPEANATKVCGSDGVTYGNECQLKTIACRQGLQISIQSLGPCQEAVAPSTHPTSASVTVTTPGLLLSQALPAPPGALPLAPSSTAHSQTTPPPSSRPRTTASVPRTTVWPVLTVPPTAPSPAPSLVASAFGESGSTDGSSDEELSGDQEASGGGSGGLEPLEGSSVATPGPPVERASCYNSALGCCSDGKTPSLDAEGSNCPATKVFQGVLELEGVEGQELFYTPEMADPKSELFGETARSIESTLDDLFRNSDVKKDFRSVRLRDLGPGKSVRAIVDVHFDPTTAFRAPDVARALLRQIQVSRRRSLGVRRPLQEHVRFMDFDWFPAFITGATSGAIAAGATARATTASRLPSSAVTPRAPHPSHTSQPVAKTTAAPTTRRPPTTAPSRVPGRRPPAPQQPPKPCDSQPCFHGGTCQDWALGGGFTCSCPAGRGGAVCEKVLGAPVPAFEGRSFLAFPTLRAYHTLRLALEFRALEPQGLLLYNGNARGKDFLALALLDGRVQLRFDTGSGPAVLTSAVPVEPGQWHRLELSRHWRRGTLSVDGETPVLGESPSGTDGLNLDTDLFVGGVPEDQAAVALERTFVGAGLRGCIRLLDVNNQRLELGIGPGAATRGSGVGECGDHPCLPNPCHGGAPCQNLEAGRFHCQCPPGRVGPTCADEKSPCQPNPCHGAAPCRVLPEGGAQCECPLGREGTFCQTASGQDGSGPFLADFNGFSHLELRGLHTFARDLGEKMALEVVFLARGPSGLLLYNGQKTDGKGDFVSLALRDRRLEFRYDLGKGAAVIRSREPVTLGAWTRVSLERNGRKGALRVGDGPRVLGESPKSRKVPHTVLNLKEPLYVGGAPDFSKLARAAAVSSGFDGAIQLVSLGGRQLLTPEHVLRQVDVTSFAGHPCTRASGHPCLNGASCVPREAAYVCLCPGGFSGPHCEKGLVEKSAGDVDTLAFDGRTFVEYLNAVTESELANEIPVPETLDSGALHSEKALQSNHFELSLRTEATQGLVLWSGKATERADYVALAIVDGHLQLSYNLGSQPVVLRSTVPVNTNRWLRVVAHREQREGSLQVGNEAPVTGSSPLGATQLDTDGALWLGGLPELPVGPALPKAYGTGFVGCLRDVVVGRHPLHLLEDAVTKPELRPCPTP

COc1cc(O)c2c(c1)/C=C/C[C@H](O)[C@H](O)C(=O)/C=C\C[C@H](C)OC2=O
Activity [1]: 8.6%
Activity [2]: 20%

C=CC(=O)Nc1ccccc1Oc1nc(Nc2cnn(CCOC)c2)ncc1Cl
inhibition [3]: -9%

C=CC(=O)Nc1ccccc1Nc1nc(Nc2ccc(N3CCN(CCOCCOCCOCCNC(=O)CCCC[C@@H]4SC[C@@H]5NC(=O)N[C@@H]54)CC3)cc2)ncc1Cl
Activity [4]: Active
Activity [5]: Active
Activity [6]: Active
Activity [7]: Active
Activity [8]: Active
Activity [9]: Active
Activity [10]: Active
Activity [11]: Active
Activity [12]: Active
Activity [13]: Active
Activity [14]: Active
Activity [15]: Active
Activity [16]: Active
Activity [17]: Active
Activity [18]: Active
Activity [19]: Active
Activity [20]: Active
Activity [21]: Active
Activity [22]: Active
Activity [23]: Active
Activity [24]: Active
Activity [25]: Active
Activity [26]: Active
